Screening results as filed in PubChem BioAssay.
Sampled rows, rich in hits. Any-hit rate of the full collection: about 1.6%.
CFTR F508del cor = CFTR F508del correction in bronchial cells | CFBE cells, YFP halide quenching; stimulated with forskolin plus potentiator P3; % fluorescence drop versus neutral controls | activity (quench increase), % at 7.58 µM | actives 0.36% (n = 350,000) | AID 720511;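 active = mean added fluorescence quench of at least 8% versus neutral control, with both replicates also reaching 8%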;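 note: cells transiently co-express mutant CFTR-F508del with the halide-sensitive YFP; corrector assay measuring rescue of mutant channel to the surface after 24 h compound exposure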
DNMT1 block = DNMT1 (human) enzyme inhibition; inhibition (reported as % activation of signal), % at 10 µM; P26358; DNMT1 molecular beacon, Hinp1I cleavage, fluorescence; actives 0.83% (n = 360,000); in the data active = inhibition above about 50%
LMPTP inh = blocks human LMPTP phosphatase | inhibition, % at 20 µM | P24666 | actives 0.22% (n = 360,000) | recombinant LMPTP-A, OMFP fluorogenic substrate, fluorescence intensity;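 active = compounds that cut the enzyme signal by at least half of the control window in the single-dose screen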
Target sequence (P24666 whole entry, looked up): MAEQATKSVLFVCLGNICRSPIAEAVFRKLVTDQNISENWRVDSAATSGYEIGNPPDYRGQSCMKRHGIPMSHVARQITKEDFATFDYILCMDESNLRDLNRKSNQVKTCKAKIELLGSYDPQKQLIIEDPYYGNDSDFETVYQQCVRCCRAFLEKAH
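material = LMPTP-A | quantity = 0.625 nM enzyme | reagent = OMFP substrate, 400 µM final | buffer or medium = Bis-Tris pH 6.0, DTT, detergent | detection = endpoint fluorescence intensity from OMFP dephosphorylation | dosing = single 20 µM dose | read-out basis = % inhibition relative to no-enzyme and uninhibited control wells | control set = no-enzyme and uninhibited controls | timing = 50 min at room temperature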
Scp1 inh = blocks human Scp-1 phosphatase activity; actives 0.88% (n = 340,000); Recombinant Scp1, phosphopeptide, malachite green phosphate absorbance; AID 493091; inhibition, % at 20 µM;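 active = inhibition above about 50% at 20 µM, limit read from the data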
Target sequence (Q9GZU7 76-261 limits assumed): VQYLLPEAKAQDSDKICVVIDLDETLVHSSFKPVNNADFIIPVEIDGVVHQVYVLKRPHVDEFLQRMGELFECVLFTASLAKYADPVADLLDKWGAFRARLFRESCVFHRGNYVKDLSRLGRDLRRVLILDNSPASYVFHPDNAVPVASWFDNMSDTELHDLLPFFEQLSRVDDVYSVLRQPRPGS
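System: truncated SCP-1 phosphatase (76-261aa); medium: Tris acetate buffer pH 5.5 with MgCl2 and Tween-20; incubation: 45 min room-temperature reaction, 5 min colour, 30 min stabiliser; compound: single 20 µM dose, 1% DMSO; reagent: Phosphorylated 17-residue peptide substrate; read-out: % inhibition at 20 µM; technique: colorimetric free-phosphate detection, absorbance 630 nm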
SUMO1-SIM PPI = SUMO1-SIM interaction modulation | P63165 | SUMO1 binding to a labelled peptide, TR-FRET, 1 h | inhibition, % at 20 µM | actives 0.33% (n = 360,000); in the data active = inhibition above about 37%
Target sequence (P63165 whole entry, looked up): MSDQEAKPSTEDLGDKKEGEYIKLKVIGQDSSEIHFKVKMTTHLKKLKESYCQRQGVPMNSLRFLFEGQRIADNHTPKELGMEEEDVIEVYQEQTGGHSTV
STEP block = inhibitors of human striatal-enriched phosphatase STEP; P54829; recombinant STEP, OMFP fluorogenic substrate, fluorescence; inhibition, % at 20 µM; actives 0.25% (n = 360,000);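 active = inhibition at 20 µM, scaled per plate between control wells, above about 37%, limit read from the data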
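medium = Bis-Tris buffer pH 6.0, 2.5 mM DTT, 0.005% Tween 20 | test system = STEP (striatal-enriched tyrosine phosphatase) enzyme, cell-free | measure = normalized % inhibition | compound dosing = 20 µM, 1% DMSO | also added = 25 µM OMFP | schedule = reaction 20 min, ambient temperature | measured by = fluorescence read at 480 nm ex / 540 nm em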
STEP conf = confirmation of human STEP phosphatase inhibitors. shares compounds with STEP block. recombinant STEP, OMFP fluorogenic substrate, fluorescence. inhibition, % at 20 µM. actives 32% (n = 520); call rule not given here
A number is an active result; – = inactive; · = not tested or not shown.

SMILES | CFTR F508del cor | DNMT1 block | LMPTP inh | Scp1 inh | SUMO1-SIM PPI | STEP block | STEP conf
Cc1cc(N2CCN(C(=O)c3ccco3)CC2)c2ccccc2n1 | – | – | – | – | – | 71.1 | –
COc1cccc(N2CCN(S(=O)(=O)c3ccc(-c4cnc(C5CC5)o4)cc3)CC2)c1 | – | – | – | – | – | – | ·
C[C@H](CO)N1C[C@H](C)[C@@H](CN(C)C(=O)c2ccc3c(c2)OCO3)Oc2ncc(/C=C/c3ccccc3)cc2C1=O | – | · | · | · | · | · | ·
CC(C)c1nc2sc3c(=O)[nH]cnc3c2c2c1CCC2 | · | – | – | – | – | – | ·
CCn1c(SCC(=O)N/N=C/C=C\c2ccccc2[N+](=O)[O-])nc2ccccc21 | · | – | – | – | – | 51.8 | –
Cc1ccc(C(=S)N2CCN(Cc3ccccc3)CC2)cc1 | – | – | – | – | – | 86.9 | –
Cc1cc(C)c(NC(=S)NCC2CCN(C(C)c3ccccc3)C2)c(C)c1 (stereo not drawn) | – | – | – | – | – | 95.4 | 82.7
CNC(=S)Nc1ccccc1-c1ccccc1 | · | – | – | – | – | 41.0 | –
CC(C(=O)Nc1ccc(O)cc1C(=O)O)N1C(=O)/C(=C\c2cccs2)SC1=S (stereo not drawn) | – | – | – | – | – | 77.0 | 79.9
OCCN1CCN(C(=S)c2ccc(Br)cc2)CC1 | · | – | – | – | – | 84.0 | 39.5
CSc1ccc(C(=S)N2CCN(CCO)CC2)cc1 | · | – | – | – | – | 53.9 | –
COCC(=O)NC[C@H]1N[C@H](CO)[C@@H]1c1ccc(C#CC2CCCCC2)cc1 | – | · | · | · | · | · | ·
CCNC(=O)C[C@@H]1CC[C@@H]2[C@H](COC[C@@H](O)CN2C(=O)Nc2ccc(Cl)c(Cl)c2)O1 | – | · | · | · | · | · | ·
CCN1CCN(C(=S)c2ccc(OCC(=O)NCc3ccccc3)cc2)CC1 | – | – | – | – | – | 64.5 | 25.4
CC(C)NC(=O)Nc1ccc2c(c1)C(=O)N([C@@H](C)CO)C[C@H](C)[C@@H](CN(C)C(=O)c1ccccc1)OCCCC[C@H](C)O2 | – | · | · | · | · | · | ·
CCOC(=O)N1CCC(N(CCN(C)C)C(=S)Nc2cc(Cl)ccc2C)CC1 | – | – | – | – | – | 65.1 | 35.6
COc1ccc(OCC(=O)Nc2ccc3oc(-c4ccncc4)nc3c2)cc1 | – | – | – | – | – | 48.6 | –
COc1ccc(CNC(=O)C(C)OC(=O)C23CC4CC(CC(O)(C4)C2)C3)cc1 (stereo not drawn) | · | – | – | – | – | 97.2 | –
O=C([C@@H]1[C@@H](CO)[C@@H]2Cn3c(ccc(-c4cccnc4)c3=O)[C@H]1N2CCC(F)(F)F)N1CCCCC1 | – | · | · | · | · | · | ·
C[C@@H]1CN([C@@H](C)CO)C(=O)c2cc(NS(=O)(=O)c3ccc(F)cc3)ccc2O[C@H]1CN(C)S(=O)(=O)c1ccc(Cl)cc1 | – | · | · | · | · | · | ·
C/C(=N\NC(=O)c1ccc(OC2OCCOC2Oc2ccc(C(=O)N/N=C(\C)c3ccncc3)cc2)cc1)c1ccncc1 (stereo not drawn) | – | – | 66.2 | – | 78.3 | 45.0 | –
C[C@@H]1CCCCO[C@@H](CN(C)Cc2ccccc2)[C@@H](C)CN([C@H](C)CO)C(=O)c2cc(NC(=O)c3ccccc3)ccc2O1 | – | · | · | · | · | · | ·
COc1ccc([Si](C)(C)[C@H]2[C@H](CCO)O[C@@]3(C(=O)N(Cc4ccccc4)c4ccc(N5CCC5=O)cc43)[C@@H]2C)cc1 | – | · | · | · | · | · | ·
Cc1ccc(N(CC(=O)N/N=C/c2cccs2)S(C)(=O)=O)cc1 | · | – | – | – | – | 121.4 | –
O=C(Cc1ccccc1)NN1C(=O)c2ccccc2C1=O | – | – | – | – | – | – | ·
SMILES | CFTR F508del cor | DNMT1 block | LMPTP inh | Scp1 inh | SUMO1-SIM PPI | STEP block | STEP conf
Cc1cc(-c2nnc3sc(-c4ccc(Cl)cc4Cl)nn23)n[nH]1 | · | – | – | – | – | 86.0 | –
Cc1noc(C)c1NC(=O)NC[C@H]1CC[C@H]2[C@H](CN2Cc2cccc(-c3ccccn3)c2)O1 | – | · | · | · | · | · | ·
COCC#Cc1ccc2c(c1)O[C@H](CN(C)CC1CCCCC1)[C@H](C)CN([C@H](C)CO)S2(=O)=O | – | · | · | · | · | · | ·
O=C(CNS(=O)(=O)c1ccc(Br)cc1)OCc1cc(=O)n2cc(Br)ccc2n1 | – | · | · | · | · | · | ·
N#C/C(=C/c1ccc(C(=O)O)cc1)C(=O)Nc1ccccc1 | – | – | – | – | – | – | ·
COc1ccc(NC(=S)N(CCC(C)C)C2CCN(C(C)C)CC2)cc1Cl | – | – | – | – | – | 97.6 | 79.0
O=C(NNC(=O)c1cccs1)c1ccc(Cl)c(S(=O)(=O)N2CCCC2)c1 | – | – | – | – | – | – | ·
COc1cc(/C=C2/SC(=S)N(CC(=O)O)C2=O)ccc1OCC(=O)Nc1ccc(C)c(C)c1 | – | – | – | · | – | 90.7 | 56.2
Cc1cc([N+](=O)[O-])ccc1NC(=O)Cc1ccc(F)cc1 | · | – | – | – | – | 117.4 | –
COC(=O)c1ccccc1CSc1nsc(/C=C/N(C)C)c1C#N | · | – | – | – | – | 85.7 | 102.9
COc1cccc(NC(=O)Cc2cn(C)c3ccccc23)c1 | · | – | – | – | – | 50.4 | –
CN1CCN(C2=NC(=O)/C(=C/c3ccccc3OS(=O)(=O)c3ccccc3)S2)CC1 | – | – | – | – | – | 46.6 | –
COc1ccc(CC2(CO)CCN(S(=O)(=O)c3c(C)nn(C)c3Cl)CC2)cc1 | – | – | – | – | – | – | ·
CCOc1ccc(C(=O)Nc2nc(C)c(C(=O)OC)s2)cc1 | – | – | – | – | – | 79.4 | –
CCOc1cc(/C=C(\C#N)C(=O)Nc2ccccc2C(=O)O)ccc1OC(=O)c1ccc(C)cc1 | – | – | – | – | – | 58.3 | –
CCN1CCN(C(=S)c2ccc(Cl)c(Cl)c2)CC1 | · | – | – | – | – | 90.9 | 51.4
CN1C(=O)c2cc(NC(=O)Nc3ccc(Cl)cc3)ccc2OC[C@@H]2O[C@@H](CC(=O)O)CC[C@@H]21 | – | · | · | · | · | · | ·
C[C@H](CO)N1C[C@H](C)[C@@H](CN(C)S(=O)(=O)c2ccc(F)cc2)Oc2ccc(N(C)C)cc2C1=O | – | · | · | · | · | · | ·
COCCN(C(=S)Nc1ccc(OC)c(Cl)c1)C1CCN(C(C)C)CC1 | – | – | – | – | – | 70.6 | –
C/C(=N/NC(=O)c1ccc(Br)o1)c1cccs1 | – | – | – | – | – | – | ·
CC1C=NC(S(=O)(=O)N2CC[C@H]3[C@@H](CO)N(C)c4ccc(-c5ccccc5F)cc4[C@H]32)=N1 (stereo partly drawn) | – | · | · | · | · | · | ·
CCN1CCN(C(=S)c2ccc(-c3ccccc3)cc2)CC1 | · | – | – | – | – | 42.5 | –
COc1ccc(NS(=O)(=O)c2cccc(C(=O)N/N=C/c3ccccn3)c2)cc1 | – | – | – | – | – | – | ·
COC(=O)[C@@]1(Cc2ccccc2)N=C(c2ccc(OCCCO)cc2)O[C@H]1c1ccccc1CN=[N+]=[N-] | – | · | · | · | · | · | ·
CCCC#Cc1ccc([C@@H]2[C@H](C#N)N(C(=O)C3CCCC3)[C@H]2CO)cc1 | – | · | · | · | · | · | ·
Cc1ccc(NC(=S)NCC2CCN(C(C)c3ccccc3)C2)cc1 (stereo not drawn) | – | – | – | – | – | 47.1 | –
